Measurements taken from ChEMBL document CHEMBL3992547, “Antimicrobial activity of rhodanine-3-acetic acid derivatives” (Bioorg Med Chem, 2017).
Values after ≈ are worked out from the molar mass of the structure shown. Active and inactive are the calls of the source. No cut-off for these calls is given here.

Legend:
[1] = system: Enterococcus; assay: Antibacterial activity against Enterococcus sp. J 14365/08 incubated for 48 hrs under dark condition by microdilution broth assay; conditions: J 14365/08, 48 h
[2] = system: Candida albicans; assay: Antifungal activity against Candida albicans ATCC 44859 after 48 hrs by microdilution broth assay; format: functional; conditions: ATCC 44859, 48 h
In short: (§1)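 Broth microdilution per CLSI M27-A3 and M38-A2 in RPMI 1640 with glutamine, buffered to pH 7.0 with MOPS. Compounds are diluted in DMSO. Final inoculum is 5 × 10³ CFU/mL for yeasts and 0.5–5 × 10⁴ CFU/mL for moulds. Plates are incubated in the dark at 35 °C in humid air and read visually and/or at 540 nm after 24 and 48 h. MIC is ≥80% growth reduction (IC₈₀) for yeasts and ≥50% (IC₅₀) for filamentous fungi.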

[3] = system: Trichophyton mentagrophytes; assay: Antifungal activity against Trichophyton mentagrophytes 445 after 72 hrs by microdilution broth assay; format: functional; conditions: Trichophyton mentagrophytes, 445, 72 h
In short: (§2)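 Broth microdilution per CLSI M38-A2 in RPMI 1640 with glutamine, buffered to pH 7.0 with MOPS, with DMSO as diluent. Final inoculum is 0.5–5 × 10⁴ CFU/mL. Plates are incubated in the dark at 35 °C in humid air and read visually and/or at 540 nm after 72 and 120 h. MIC is at least 50% growth reduction versus control.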

[4] = system: Staphylococcus epidermidis; assay: Antibacterial activity against Staphylococcus epidermidis H 6966/08 incubated for 24 hrs under dark condition by microdilution broth assay; format: functional; conditions: H 6966/08, 24 h
In short: (§3)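 Broth microdilution per M07-A07, modified, in Mueller-Hinton broth adjusted to pH 7.4 (±0.2). Inoculum is prepared in sterile water to McFarland 0.5 (1.5 × 10⁸ CFU/mL). Plates are incubated in the dark at 35 °C in humid air. MIC is read after 24 and 48 h as at least 95% growth reduction versus control (IC₉₅).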

[5] = system: Trichophyton mentagrophytes; assay: Antifungal activity against Trichophyton mentagrophytes 445 after 120 hrs by microdilution broth assay; format: functional; conditions: Trichophyton mentagrophytes, 445, 120 h
In short: as §2

[6] = system: Mycobacterium kansasii; assay: Antimycobacterial activity against Mycobacterium kansasii isolate 235/80 after 21 days by micromethod; format: functional; conditions: isolate 235/80, 504 h
[7] = system: Staphylococcus aureus; assay: Antibacterial activity against Staphylococcus aureus CCM 4516/08 incubated for 24 hrs under dark condition by microdilution broth assay; format: functional; conditions: CCM 4516/08, 24 h
In short: as §3

[8] = system: Aspergillus fumigatus; assay: Antifungal activity against Aspergillus fumigatus 231 after 24 hrs by microdilution broth assay; format: functional; conditions: Aspergillus fumigatus, 231, 24 h
In short: as §1

[9] = system: Candida tropicalis; assay: Antifungal activity against Candida tropicalis 156 after 24 hrs by microdilution broth assay; format: functional; conditions: Candida tropicalis, 156, 24 h
In short: as §1

[10] = system: Mycobacterium kansasii; assay: Antimycobacterial activity against Mycobacterium kansasii isolate 6509/96 after 21 days by micromethod; format: functional; conditions: isolate 6509/96, 504 h
[11] = system: Pseudomonas aeruginosa; assay: Antibacterial activity against Pseudomonas aeruginosa CCM 1961 up to 500 uM incubated for 24 to 48 hrs under dark condition by microdilution broth assay; format: functional
In short: as §3

[12] = system: Mycobacterium kansasii; assay: Antimycobacterial activity against Mycobacterium kansasii isolate 235/80 after 7 days by micromethod; format: functional; conditions: isolate 235/80, 168 h
[13] = system: Mycobacterium tuberculosis; assay: Antimycobacterial activity against Mycobacterium tuberculosis H37Rv 331/88 measured after 21 days by micromethod; format: functional; conditions: H37Rv 331/88, 504 h
[14] = system: Mycobacterium kansasii; assay: Antimycobacterial activity against Mycobacterium kansasii isolate 6509/96 after 14 days by micromethod; format: functional; conditions: isolate 6509/96, 336 h
[15] = system: Aspergillus fumigatus; assay: Antifungal activity against Aspergillus fumigatus 231 after 48 hrs by microdilution broth assay; format: functional; conditions: Aspergillus fumigatus, 231, 48 h
In short: as §1

[16] = system: Staphylococcus aureus; assay: Antibacterial activity against methicillin-resistant Staphylococcus aureus H 5996/08 incubated for 24 hrs under dark condition by microdilution broth assay; format: functional; conditions: H 5996/08, 24 h
In short: (§4)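 Microdilution broth method modified per M07-A07, in Mueller-Hinton broth adjusted to pH 7.4 (±0.2). Inoculum made in sterile water to 0.5 McFarland (1.5 × 10⁸ CFU/mL). Plates incubated in the dark at 35 °C in a humid atmosphere, with reads at 24 and 48 h. MIC taken as at least 95% growth reduction (IC₉₅) versus control.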

[17] = system: Candida tropicalis; assay: Antifungal activity against Candida tropicalis 156 after 48 hrs by microdilution broth assay; format: functional; conditions: Candida tropicalis, 156, 48 h
In short: as §1

[18] = system: Enterococcus; assay: Antibacterial activity against Enterococcus sp. J 14365/08 incubated for 24 hrs under dark condition by microdilution broth assay; conditions: J 14365/08, 24 h
[19] = system: Pichia kudriavzevii; assay: Antifungal activity against Candida krusei E28 after 24 to 48 hrs hrs by microdilution broth assay; format: functional
In short: as §1

[20] = system: Mycobacterium kansasii; assay: Antimycobacterial activity against Mycobacterium kansasii isolate 6509/96 after 7 days by micromethod; format: functional; conditions: isolate 6509/96, 168 h
[21] = system: Candida albicans; assay: Antifungal activity against Candida albicans ATCC 44859 after 24 hrs by microdilution broth assay; format: functional; conditions: ATCC 44859, 24 h
In short: as §1

[22] = system: Lichtheimia corymbifera; assay: Antifungal activity against Absidia corymbifera 272 after 24 to 48 hrs hrs by microdilution broth assay; format: functional
In short: as §1

[23] = system: Trichosporon asahii; assay: Antifungal activity against Trichosporon asahii 1188 after 24 hrs by microdilution broth assay; format: functional; conditions: Trichosporon asahii, 1188, 24 h
In short: as §1

[24] = system: Escherichia coli; assay: Antibacterial activity against Escherichia coli CCM 4517 incubated for 48 hrs under dark condition by microdilution broth assay; format: functional; conditions: CCM 4517, 48 h
In short: as §3

[25] = system: Staphylococcus aureus; assay: Antibacterial activity against Staphylococcus aureus CCM 4516/08 incubated for 48 hrs under dark condition by microdilution broth assay; format: functional; conditions: CCM 4516/08, 48 h
In short: as §3

[26] = system: Nakaseomyces glabratus; assay: Antifungal activity against Candida glabrata 20/I after 48 hrs by microdilution broth assay; format: functional
In short: as §1

[27] = Solubility of the compound in Sula's semisynthetic medium up to 1 mM; format: physicochemical
[28] = system: Klebsiella pneumoniae; assay: Antibacterial activity against ESBL positive Klebsiella pneumoniae J 14368/08 up to 500 uM incubated for 24 to 48 hrs under dark condition by microdilution broth assay; format: functional
In short: as §3

[29] = system: Mycobacterium tuberculosis; assay: Antimycobacterial activity against Mycobacterium tuberculosis H37Rv 331/88 measured after 14 days by micromethod; format: functional; conditions: H37Rv 331/88, 336 h
[30] = system: Mycobacterium avium; assay: Antimycobacterial activity against Mycobacterium avium 330/88 measured after 14 days by micromethod; format: functional; conditions: 330/88, 336 h
[31] = system: Trichosporon asahii; assay: Antifungal activity against Trichosporon asahii 1188 after 48 hrs by microdilution broth assay; format: functional; conditions: Trichosporon asahii, 1188, 48 h
In short: as §1

[32] = system: Mycobacterium avium; assay: Antimycobacterial activity against Mycobacterium avium 330/88 measured after 21 days by micromethod; format: functional; conditions: 330/88, 504 h
[33] = system: Staphylococcus aureus; assay: Antibacterial activity against methicillin-resistant Staphylococcus aureus H 5996/08 incubated for 48 hrs under dark condition by microdilution broth assay; format: functional; conditions: H 5996/08, 48 h
In short: as §4

[34] = system: Nakaseomyces glabratus; assay: Antifungal activity against Candida glabrata 20/I after 24 hrs by microdilution broth assay; format: functional
In short: as §1

[35] = system: Mycobacterium kansasii; assay: Antimycobacterial activity against Mycobacterium kansasii isolate 235/80 after 14 days by micromethod; format: functional; conditions: isolate 235/80, 336 h
[36] = system: Klebsiella pneumoniae; assay: Antibacterial activity against Klebsiella pneumoniae D 11750/08 up to 500 uM incubated for 24 to 48 hrs under dark condition by microdilution broth assay; format: functional
In short: as §3

[37] = system: Escherichia coli; assay: Antibacterial activity against Escherichia coli CCM 4517 incubated for 24 hrs under dark condition by microdilution broth assay; format: functional; conditions: CCM 4517, 24 h
In short: as §3

[38] = system: Staphylococcus epidermidis; assay: Antibacterial activity against Staphylococcus epidermidis H 6966/08 incubated for 48 hrs under dark condition by microdilution broth assay; format: functional; conditions: H 6966/08, 48 h
In short: as §3

O=C(CN1C(=O)CSC1=S)Oc1ccc(C(F)(F)F)cc1
MIC95 [1]: 62.5 µM (≈ 21 µg/mL)
MIC80 [2]: > 500 µM
MIC50 [3]: 125 µM (≈ 41.9 µg/mL)
MIC95 [4]: 15.6 µM (≈ 5.24 µg/mL)
MIC50 [5]: 250 µM (≈ 83.8 µg/mL)
MIC [6]: 1000 µM (≈ 335 µg/mL)
MIC95 [7]: 15.6 µM (≈ 5.24 µg/mL)
MIC50 [8]: > 500 µM
MIC80 [9]: > 500 µM
MIC [10]: 1000 µM (≈ 335 µg/mL)
Activity [11]: inactive
MIC [12]: 1000 µM (≈ 335 µg/mL)
MIC [13]: 1000 µM (≈ 335 µg/mL)
MIC [14]: 1000 µM (≈ 335 µg/mL)
MIC50 [15]: > 500 µM
MIC95 [16]: 15.6 µM (≈ 5.24 µg/mL)
MIC80 [17]: > 500 µM
MIC95 [18]: 15.6 µM (≈ 5.24 µg/mL)
Activity [19]: inactive
MIC [20]: 1000 µM (≈ 335 µg/mL)
MIC80 [21]: > 500 µM
Activity [22]: inactive
MIC80 [23]: 500 µM (≈ 168 µg/mL)
MIC95 [24]: > 500 µM
MIC95 [25]: 62.5 µM (≈ 21 µg/mL)
MIC80 [26]: > 500 µM
solubility [27]: Soluble
Activity [28]: inactive
MIC [29]: 500 µM (≈ 168 µg/mL)
MIC [30]: 1000 µM (≈ 335 µg/mL)
MIC80 [31]: > 500 µM
MIC [32]: 1000 µM (≈ 335 µg/mL)
MIC95 [33]: 62.5 µM (≈ 21 µg/mL)
MIC80 [34]: 500 µM (≈ 168 µg/mL)
MIC [35]: 1000 µM (≈ 335 µg/mL)
Activity [36]: inactive
MIC95 [37]: > 500 µM
MIC95 [38]: 62.5 µM (≈ 21 µg/mL)
